Measurements reported in ChEMBL document CHEMBL4425138, “Probing Lipophilic Adamantyl Group as the P1-Ligand for HIV-1 Protease Inhibitors: Design, Synthesis, Protein X-ray Structural Studies, and Biological Evaluation” (J Med Chem, 2016).

How the values were obtained:
Protease = Protease (Human immunodeficiency virus 1, UniProt Q9YQ12); assay: Inhibition of HIV1 protease using Abz-NleF*-6 as substrate preincubated for 5 to 10 mins followed by substrate addition measured after 1 hr by fluorometric assay
[1] = test system: Human immunodeficiency virus; assay: Antiviral activity against HIV1 […] infected in human MT2 cells by MTT assay; type: functional, organism-based; details: Human immunodeficiency virus 1, MT2
Method in brief: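 MT-2 human T-lymphoid cells infected with 100 TCID50 of HIV-1 LAI and cultured with each inhibitor. IC50 read by MTT assay. Run in triplicate. Values are means (±1 SD) from two independent experiments.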

[2] = test system: Human immunodeficiency virus 1; assay: Antiviral activity against darunavir resistant HIV1 harboring protease L10I/I15V/K20R/L24I/V32I/M36I/M46L/L63P/A71T/V82A/L89M mutant at 20 passages infected in human MT4 cells by p24 assay; type: functional, organism-based; details: Human immunodeficiency virus 1, MT4
Method in brief: (§1)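 MT-4 cells (1×10^4) infected with 50 TCID50 of virus and cultured across a range of compound concentrations. Virus was wild-type HIV-1 NL4-3 or a multidrug-resistant variant (HIV-1B, HIV-1C, or DRV-resistant P20). IC50 from p24 assay. Run in triplicate. Values are means (±1 SD) from two independent experiments.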

[3] = test system: Human immunodeficiency virus 1; assay: Antiviral activity against multi-drug resistant HIV1B harboring protease L10I/L33I/M36I/M46I/F53L/K55R/I62V/L63P/A71V/G73S/V82A/L90M/I93L mutant infected in human MT4 cells by p24 assay; type: functional, organism-based; details: Human immunodeficiency virus 1, B; method in brief: as §1
[4] = test system: Human immunodeficiency virus 1; assay: Antiviral activity against wild type HIV1 NL4-3 infected in human MT4 cells by p24 assay; type: functional, organism-based; details: Human immunodeficiency virus 1, NL4-3, MT4
Method in brief: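 MT-4 cells (1×10^4) infected with 50 TCID50 of virus and cultured across a range of compound concentrations. IC50 from p24 assay. Run in triplicate. Values are means (±1 SD) from two independent experiments.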

[5] = test system: Human immunodeficiency virus 1; assay: Antiviral activity against multi-drug resistant HIV1C harboring protease L10I/I15V/K20R/L24I/M36I/M46L/I54V/I62V/L63P/K70Q/V82A/L89M mutant infected in human MT4 cells by p24 assay; type: functional, organism-based; details: Human immunodeficiency virus 1, C; method in brief: as §1

Chain of Protease (Q9YQ12 whole entry): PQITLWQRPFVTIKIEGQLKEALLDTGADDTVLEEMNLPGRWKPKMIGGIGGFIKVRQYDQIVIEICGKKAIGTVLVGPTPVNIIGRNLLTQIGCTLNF

SMILES	Ki (Protease)	IC50 [1]	IC50 [2]	IC50 [3]	IC50 [4]	IC50 [5]
COc1ccc(S(=O)(=O)N(CC(C)C)C[C@@H](O)[C@H](CC23CC4CC(CC(C4)C2)C3)NC(=O)O[C@@H]2CCOC2)cc1	2.8 nM					
CC(C)CN(C[C@@H](O)[C@H](CC12CC3CC(CC(C3)C1)C2)NC(=O)O[C@H]1CO[C@H]2OCC[C@H]21)S(=O)(=O)c1ccc(N)cc1	0.73 nM	60 nM				
CC(C)CN(C[C@@H](O)[C@H](CC12CC3CC(CC(C3)C1)C2)NC(=O)O[C@H]1CCOC1)S(=O)(=O)c1ccc(N)cc1	3.4 nM	580 nM				
COc1ccc(S(=O)(=O)N(Cc2ccccc2)C[C@@H](O)[C@H](CC23CC4CC(CC(C4)C2)C3)NC(=O)O[C@H]2CO[C@H]3OCC[C@H]32)cc1	8.5 nM	310 nM				
CC(C)CN(C[C@@H](O)[C@H](Cc1ccccc1)NC(=O)O[C@H]1CCOC1)S(=O)(=O)c1ccc(N)cc1			> 1000 nM	860 nM	17 nM	430 nM
COc1ccc(S(=O)(=O)N(CC(C)C)C[C@@H](O)[C@H](CC23CC4CC(CC(C4)C2)C3)NC(=O)O[C@@H]2CO[C@@H]3OCC[C@@H]32)cc1	1 nM					
COc1ccc(S(=O)(=O)N(CC(C)C)C[C@@H](O)[C@H](CC23CC4CC(CC(C4)C2)C3)NC(=O)O[C@H]2CCOC2)cc1	0.54 nM	39 nM	> 1000 nM	> 1000 nM	460 nM	> 1000 nM
CC(C)CN(C[C@@H](O)[C@H](Cc1ccccc1)NC(=O)O[C@H]1CO[C@H]2OCC[C@H]21)S(=O)(=O)c1ccc(N)cc1			87 nM	43 nM		30 nM
COc1ccc(S(=O)(=O)N(C[C@@H](O)[C@H](CC23CC4CC(CC(C4)C2)C3)NC(=O)O[C@H]2CO[C@H]3OCC[C@H]32)c2ccccc2)cc1	1.1 nM					
COc1ccc(S(=O)(=O)N(CC(C)C)C[C@@H](O)[C@H](CC23CC4CC(CC(C4)C2)C3)NC(=O)O[C@@H]2CO[C@@H]3OCCC[C@@H]32)cc1	24 nM	> 1000 nM				
COc1ccc(S(=O)(=O)N(CC(C)C)C[C@@H](O)[C@H](CC23CC4CC(CC(C4)C2)C3)NC(=O)O[C@H]2CO[C@H]3OCC[C@H]32)cc1	0.48 nM	32 nM	> 1000 nM	> 1000 nM	15 nM	360 nM
COc1ccc(S(=O)(=O)N(CC(C)C)C[C@@H](O)[C@H](CC23CC4CC(CC(C4)C2)C3)NC(=O)O[C@H]2CO[C@H]3OCCC[C@H]32)cc1	1.9 nM	460 nM				
